In the library only some 2.5% were active in any assay of this set; here they are far more common.
TCR-CD3 inh: human TCR-CD3 binding inhibition. TAMRA-labeled TCR probe fluorescence, biochemical. inhibition, % at 9.4 µM. hit rate 0.37% among 360,000. AID 651800; in the data active = inhibition above about 19%;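 also: recombinant mutant TCR 2C K166C tagged with TAMRA read by polarization; 0% = receptor in buffer alone and 100% = receptor with positive control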
ABHD4 inh: ABHD4 (mouse) inhibition, primary FP screen; hit rate 0.54% among 370,000; AID 720543; inhibition, % at 8.92 µM; purified mABHD4, FP-Rh probe fluorescence polarization; Q8VD66;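 active = inhibition exceeding the mean over every tested compound plus 3 SD, cut at about 30% in these data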;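 also: 0% = plate median of compound wells and 100% = S159A mutant with DMSO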
Target sequence (Q8VD66 whole entry, looked up): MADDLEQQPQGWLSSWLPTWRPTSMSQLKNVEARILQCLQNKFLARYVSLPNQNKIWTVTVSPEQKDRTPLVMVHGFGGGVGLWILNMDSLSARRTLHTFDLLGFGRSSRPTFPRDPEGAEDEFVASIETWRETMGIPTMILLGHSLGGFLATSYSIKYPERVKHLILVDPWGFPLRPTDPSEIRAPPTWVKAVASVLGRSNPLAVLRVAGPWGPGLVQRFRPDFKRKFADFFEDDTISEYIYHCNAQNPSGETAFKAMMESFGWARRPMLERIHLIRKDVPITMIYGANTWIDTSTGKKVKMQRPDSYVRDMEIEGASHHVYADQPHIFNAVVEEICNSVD
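Test system: mouse ABHD4 enzyme, wild type. Reagent: FP-Rh fluorescent activity-based probe, added after compound pre-incubation. Timing: pre-incubation 45 min, probe exposure 60 min, at 25 °C. Technique: FP readout, ex 525 nm / em 598 nm. Benchmarks: high control S159A mutant with DMSO, low control median of compound wells.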
PRMT1 inh: blocks human protein arginine methyltransferase 1; recombinant PRMT1, activity-based probe fluorescence polarization; Q99873; hit rate 1.3% among 370,000; inhibition, % at 2.79 µM;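 active = inhibition above about 21% made by adding two undisclosed values, limit read from the data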
HTRA1 inh: HTRA1 (human) protease inhibition | recombinant HTRA1, FP-rhodamine activity-based probe, fluorescence polarization | inhibition, % at 5.96 µM | hit rate 0.5% among 340,000; in the data active = inhibition above about 36%;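 also: 0% = enzyme with DMSO and 100% = wells lacking enzyme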
SIAE primary: human SIAE inhibition, primary screen | SIAE FP-Rh probe binding, fluorescence polarization | hit rate 0.69% among 370,000 | AID 1053197 | inhibition, % at 9.66 µM;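 active = inhibition above a cutoff: mean of compounds within the control limits plus 3 SD of those, cut at about 17% in these data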;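 also: 0% = plate median of compound wells and 100% = probe without SIAE protein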
Starred values were filed as active, the others as inactive; nt = no result shown.

SMILES	TCR-CD3 inh	ABHD4 inh	PRMT1 inh	HTRA1 inh	SIAE primary
CCOC(=O)c1sc2nc(CC(=O)OC)nc(NCc3ccco3)c2c1C	0	15	22*	25	9
CCC1CCc2c(sc(NC(=O)c3cnccn3)c2C(N)=O)C1 (stereo not given)	-7	7	24*	2	3
O=C(CCCCn1c(=O)[nH]c2ccsc2c1=O)NCc1cccnc1	-7	-4	-3	3	20*
CCOC(=O)CC[C@@]1(C(=O)OCC)C[C@@H](CC(=O)N2CCN(C(=O)c3ccco3)CC2)C(=O)N2CCCC=C21	nt	6	-5	nt	0
Cc1ccc(C2C3=C(CC(C)(C)CC3=O)OC3=C2C(=O)CC(C)(C)C3)cc1	-8	10	2	1	4
COC(=O)[C@@]1(Cc2ccc(F)cc2)[C@H]2c3cc(C(=O)N4CCCC4)n(Cc4ccc(C(F)(F)F)nc4)c3C[C@H]2CN1C(=O)c1ccccc1	3	-8	0	nt	17*
Cc1ccc(NC2=C/C(=N/S(=O)(=O)c3cccs3)c3ccccc3C2=O)cc1	10	16	-4	14	11
Nc1nc(-c2ccc(Br)cc2)cs1	-3	-1	-1	-8	3
Cc1ccc(S(=O)(=O)CCC(=O)OCn2nnc3ccccc3c2=O)cc1	-6	3	4	3	-2
CCOC(=O)c1c(S(=O)(=O)NCC(=O)NCc2cccc(C)c2)c(C)n(C)c1C	-5	-5	2	6	-4
CN(CCOC(=O)c1cc2ccccc2o1)C1CN(Cc2cn(Cc3ccccc3F)nn2)S(=O)(=O)C1 (stereo not given)	nt	2	2	nt	4
CC1(C(=O)O)CCCN1C(=O)c1ccc(Cl)cc1Cl (stereo not given)	-6	1	4	nt	-5
CC1(C)CC2(CCO1)C(Nc1ccccc1)=NC(=S)N2c1ccccc1 (stereo not given)	-1	14	-3	nt	2
Cc1sc2ncn(CC(=O)NCc3ccco3)c(=O)c2c1-c1ccc(F)cc1	5	4	24*	-7	-12
Cc1ccccc1-n1sc2cc(F)ccc2c1=O	2	15	88*	0	5
COc1cccc(-c2cc3nc(-c4ccccc4)cc(N4CCN(C(=O)c5ccoc5)CC4)n3n2)c1	2	-22	2	-88	-27
CN1CCN(NC(=O)CN2C(=O)/C(=C/c3c(Cl)cccc3Cl)SC2=S)CC1	-11	-3	22*	-4	-6
Cc1ccc(S(=O)(=O)N2C[C@@H]3CCCC[C@@H]3[C@@H](C)[C@H]2c2cn(Cc3ccccc3)c3ncccc23)cc1	3	-1	-2	-6	-3
NC(=O)c1c(NC(NC(=O)c2ccco2)C(=O)c2ccc(Cl)cc2)sc2c1CCCC2 (stereo not given)	3	7	24*	9	10
COCCNc1oc(-c2ccc(C)cc2)nc1C#N	1	-9	2	-3	-3
CCOc1ccc(N2C(=O)C3ON(c4ccccc4)C(c4ccco4)C3C2=O)cc1 (stereo not given)	4	9	-2	-14	4
Cc1cccc(NC2=C(NC(=O)c3ccccc3)C(=O)c3ccccc3C2=O)c1	7	15	29*	9	13
CCOCCCNC(=O)c1c[nH]c2c(CC)cccc2c1=O	4	-3	-3	-1	-6
N#CC1=C(Nc2ccccc2Cl)SC(c2ccccc2O)NC1=O (stereo not given)	0	5	24*	-1	-3
Cc1ccc(NC(=S)N(CCN(C)C)Cc2cccs2)c(C)c1	1	2	22*	0	12
SMILES	TCR-CD3 inh	ABHD4 inh	PRMT1 inh	HTRA1 inh	SIAE primary
CC(=O)Nc1ccc(S(=O)(=O)NCc2ccc3[nH]c(C)cc3c2)cc1	1	-19	2	8	2
O=C1C(Cl)=C(N2CCOCC2)C(=O)N1c1ccc(Br)cc1	2	7	25*	2	3
COC(=O)[C@H](Cc1ccccc1)NC(=O)NCCc1ccccc1F	1	-4	3	7	-8
CCn1c(C)cs/c1=N\S(=O)(=O)c1ccccc1	1	1	-1	-1	4
O=C1CC(SCc2nc3ccccc3[nH]2)C(=O)N1c1cccc(Cl)c1 (stereo not given)	-7	-14	31*	-9	-14
Nc1ccn([C@@H]2O[C@H](C(=O)N[C@H](Cc3ccccc3)C(=O)Nc3ccc4scnc4c3)[C@@H](O)[C@H]2O)c(=O)n1	-5	-6	21*	nt	-2
COCCCNc1nc2c(c(=O)[nH]c(=O)n2C)n1CC(O)COc1ccccc1C (stereo not given)	7	7	1	2	19*
CC(=O)c1ccc(N/C=C\C(=O)c2ccc(C)cc2)cc1	3	-5	-1	-1	-7
O=C1CC(N2CCC(c3nc4ccccc4s3)CC2)C(=O)N1Cc1ccccc1 (stereo not given)	3	1	24*	4	1
CCOC(=O)c1ccc(S(=O)(=O)Nc2nc3cc(S(=O)(=O)NC4=NCCCCC4)ccc3s2)cc1	-4	-3	41*	-10	-1
COc1ccc(C(NC(=O)/C=C/c2ccco2)c2ccc(OC)c(OC)c2)cc1 (stereo not given)	-10	-6	25*	-12	-5
COc1ccccc1NC1=C(NC(C)=O)C(=O)c2ccccc2C1=O	-3	5	25*	8	-7
CC(C)CN1C=C2C(=O)C(C)(OC(=O)C3CCCC3)C(=O)C=C2C=C1c1ccsc1 (stereo not given)	5	13	6	26	8
O=c1c2ccccc2oc2ccc(-c3ccc4[nH]ccc4c3)cc12	0	-37	2	-78	-31
COc1cc(NC(=S)N2CCCC(CO)C2)cc(OC)c1 (stereo not given)	-1	-9	21*	8	-5
O=C(O)Cn1cnc2c(oc3ccccc32)c1=O	6	-8	-3	8	-8
COc1ccccc1C1CC(c2cccs2)=Nc2ccccc2S1 (stereo not given)	0	3	81*	-14	11
CCc1nn(CCCC(=O)NC2CCCCC2C)c(=O)c2cc3occc3n12 (stereo not given)	8	-1	-2	0	-4
CCN(CC(=O)Nc1ccc(NC(C)=O)cc1)C(=O)/C=C/c1ccc(C)o1	6	1	24*	9	-4
Cn1cnc([N+](=O)[O-])c1Sc1nnc(-c2ccccc2)c(-c2ccccc2)n1	-3	-3	24*	nt	-7
COc1ccccc1C1(O)C(=O)Nc2ccccc21 (stereo not given)	-4	-8	-1	-1	0
COCCCN(C(C)=O)c1nc(-c2ccc(OC)cc2)cs1	3	-7	4	-3	-4
CC1=C(C)/C(=N\OS(=O)(=O)c2ccc(C)cc2)C=CC1=O	6	8	24*	2	9
OCC1CCCCN1CC(O)COC(c1ccc(F)cc1)c1ccc(F)cc1 (stereo not given)	-3	10	-1	-2	1
Cc1ccccc1C(=O)Nc1ccc(-c2nc3ccc(C(=O)c4ccccc4)cc3[nH]2)cc1	67*	-110	2	-112	-145

Compound activity: PubChem BioAssay, The Scripps Research Institute Molecular Screening Center
